From PubChem
Most compounds without a hit are left out; they make up all but 5.3% or so of the library.
Mdm2 MdmX PPI: disrupts the human Mdm2-MdmX interaction; O15151+Q00987; SaOS-2 split-luciferase Mdm2/MdmX complementation, luminescence; inhibition, % at 8 µM; actives 3% (n = 330,000); AID 485346;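 active = inhibition of at least 50% at 8 µM in the primary screen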
NALP3 yeast inh: NALP3 inhibition in yeast; actives 0.39% (n = 330,000); Yeast reconstituted NLRP3/ASC/caspase-1, beta-gal luminescence, 24 h; AID 2825; inhibition, % at 10 µM;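 active = inhibition of 50% or more; inactive = inhibition below 50%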;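 also: plate controls were induced DMSO wells for no effect and uninduced yeast grown without galactose for full effect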
Beta apoptosis: beta cell apoptosis inhibition | INS-1E cytokine-induced death, ATP luminescence, 48 h; percent of positive-control rescue, neutral wells zero | protection from apoptosis, % (concentration not given with the values) | actives 0.8% (n = 300,000) | AID 435005;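 active = Every replicate reaches about 75%, or at least half do and their mean reaches it too, limit read from the data; inconclusive = At least half of replicates reach the limit but their mean does not; inactive = Under half of replicates reach the limit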;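 also: 0% = cytokine-treated negative control wells and 100% = positive control rescue; higher means more ATP so stronger rescue from cytokine killing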
CSC inhib: cancer stem cell inhibition. cancer stem cell-like cells viability, luminescence. inhibition, % at 7.5 µM. actives 1.1% (n = 300,000). AID 2717; in the data active = inhibition above about 75%; inconclusive = no clear call, values can overlap the other calls; tested in HMLE shEcad cells
T cruzi repl: blocks replication of Trypanosoma cruzi. T. cruzi beta-gal in NIH3T3, luminescence, 90 h. inhibition, % (concentration not given with the values). actives 1.4% (n = 300,000). AID 1885;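 active = mean inhibition across valid replicates above about 55%, limit read from the data; inconclusive = mean below that limit but half or more replicates reach it; inactive = mean below it, under half of replicates reach it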;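 also: signal also drops with host cell toxicity which is not excluded here; 0% = plate median of DMSO wells and 100% = zero luminescence signal; higher percent means less beta-gal luminescence so fewer parasites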
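System: NIH/3T3 fibroblasts plus reporter T. cruzi. Medium: DMEM plus 2% FBS. Probe or stimulus: 5000 reporter trypomastigotes per well. Compound: single 50 nL compound addition per well in DMSO. Incubation: co-culture of at least 90 h after 3 h attachment. Detection: GalScreen β-gal luminescence, detergent lysis, 60 min. Evaluation: parasite load inhibition, %.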
Calb FLC: C. albicans growth modulation with fluconazole; C. albicans CaCi-2 (fluconazole-resistant clinical isolate) + fluconazole, Alamar Blue growth, 48 h; growth inhibition, % (no concentration beside the values); actives 0.57% (n = 300,000); AID 1979;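 active = growth inhibition above about 58% in most replicates, limit read from the data, passing the limit was not always enough; inconclusive = exactly half the replicates above a set limit; inactive = most replicates below a set limit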;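 also: all wells also contain fluconazole at 8 µg/ml as a sub-toxic cotreatment; 0% = median of DMSO wells and 100% = median of geldanamycin control wells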
Numbers without * were called inactive; ? = inconclusive; nt = no result given.

SMILES | Mdm2 MdmX PPI | NALP3 yeast inh | Beta apoptosis | CSC inhib | T cruzi repl | Calb FLC
Nc1ncnc(NC2CCS(=O)(=O)C2)c1[N+](=O)[O-] (configuration not stated) | 33.0 | -1.0 | -19.7 | -19.4 | -11.6 | -7.8
CCCCN(CC)CCNC(=O)c1cc2c(=O)n(C)c3ccccc3c2s1 | 37.2 | 5.5 | 12.0 | 18.1 | 61.3* | 13.5
O=C(OCc1ccc([N+](=O)[O-])cc1)c1cc([N+](=O)[O-])ccc1N1CCOCC1 | 34.6 | 24.7 | 3.9 | 14.1 | 16.6 | 22.4
CCCCCCN(C(=O)CCCCCN1C(=O)NC(c2ccc(C3CCCCC3)cc2)C(C(=O)OCc2ccccc2)=C1C)C(C(=O)NCCCC)c1ccc(OCC(=O)OC)c(C(=O)OC)c1 (configuration not stated) | nt | nt | nt | nt | 11.4 | 10.3
COc1ccc(CCC(=O)N2CCN(C3CCCCC3)CC2)cc1 | 3.5 | 28.0 | -2.8 | -7.4 | 62.0* | -46.9
O=C(NC1CCN(Cc2ccccc2)CC1)c1ccc2c(c1)[nH]c(=O)n2Cc1ccc(F)cc1 | 40.6 | 11.2 | 16.9 | 5.1 | 58.1* | -14.8
CCC(c1nnnn1CCc1ccccc1)N(Cc1ccco1)Cc1cc2c(C)ccc(C)c2[nH]c1=O (configuration not stated) | 38.3 | 4.2 | 13.4 | 14.2 | 55.4* | 28.6
Cc1[nH]c2ccccc2c1CN1CCC(Cc2ccccc2)CC1 | 45.9 | 16.5 | 103.7* | 62.7 | 93.9* | 59.5
Cc1ccc(-n2cc(CN(C)Cc3ncc[nH]3)c(-c3cccc(C)c3)n2)cc1 | 9.2 | -23.7 | 30.3 | 7.1 | 58.0* | -3.6
COc1ccc2c(c1OC)C(=O)OC2C1c2c(cc3c(c2OC)OCO3)CCN1C (configuration not stated) | 24.6 | 1.4 | -6.9 | 13.1 | 0.4 | 3.0
Cc1ccn(CCC(=O)N2CCCC(CCC(=O)NCc3ccc(F)c(F)c3)C2)n1 (configuration not stated) | -4.9 | 16.7 | 0.4 | -6.4 | 0.4 | 8.5
CC(C)N(C(=O)[C@H]1CC(CC(=O)NCCCN(C)C)C(=O)N2CCc3c([nH]c4ccccc34)[C@]12C)C(C)C (some centres not stated) | 12.4 | -3.3 | -2.3 | 10.6 | nt | nt
Nc1nc(Nc2ccccc2)nc(NCc2ccccc2)c1[N+](=O)[O-] | 19.0 | 18.0 | 7.3 | 57.4 | 12.6 | -3.1
Cc1ccc(C)c(OC(=O)c2cncc(Br)c2)c1 | -0.2 | 4.2 | -2.8 | -18.2 | -11.9 | 97.8*
Cc1ccc2nc(/C(C#N)=C\c3ccc(N4CCCCC4)c([N+](=O)[O-])c3)[nH]c2c1 | 14.8 | 13.0 | 11.8 | 69.1 | 72.4* | 4.4
O=C(O)c1cccc(NC2=C(Cl)C(=O)c3ccccc3C2=O)c1 | nt | nt | nt | nt | 63.7* | ?
CC(Sc1nc(-c2ccccc2)cc(C(F)(F)F)n1)C(=O)Nc1sc2c(c1C#N)CCC2 (configuration not stated) | -0.2 | 24.6 | 3.2 | -7.8 | 55.6* | 11.4
COc1cccc(Cn2nnc(C(=O)Nc3cc(Cl)ccc3OC)c2N)c1 | 15.7 | 3.7 | -4.9 | 79.5* | -5.7 | -7.3
COc1ccc(C(=O)c2cc([N+](=O)[O-])ccc2N2CCOCC2)cc1 | nt | nt | 13.4 | 39.9 | 15.0 | -7.6
COc1ccc(-n2c(=O)c3c4c(sc3n3c(=S)[nH]nc23)CCCC4)cc1 | 7.6 | 15.5 | 8.3 | -8.7 | -26.0 | 92.8*
Cc1nn(CCc2nn[nH]n2)c2nc(-c3ccc(C4CCCCC4)cc3)cc(C(F)(F)F)c12 | 37.0 | 12.5 | 31.7 | 110.4* | 24.8 | -4.2
Cc1onc(-c2ccccc2)c1CNC(=O)Nc1ccc(C(F)(F)F)cc1 | 24.9 | 13.0 | 1.5 | 20.6 | 55.7* | -26.0
CCOc1ccc(OCC)c(NC(=O)CN2CCN(c3ccc(C)cc3C)CC2)c1 | -10.1 | 5.3 | 9.2 | 66.3 | 65.5* | 3.8
CCOC(=O)C(C(=O)OCC)C(Nc1ccc(Br)cc1)c1ccccc1 (configuration not stated) | -8.1 | 49.0 | -6.1 | 75.3* | -39.7 | 3.7
CC[C@]1(C(=O)OC)[C@H]2C(=O)N(Cc3ccccc3)C(=O)[C@H]2[C@H]2CN=C(SCC(=O)c3ccccc3)N21 | 16.9 | nt | nt | nt | nt | nt
SMILES | Mdm2 MdmX PPI | NALP3 yeast inh | Beta apoptosis | CSC inhib | T cruzi repl | Calb FLC
COc1cc(/C=N/S(=O)(=O)c2ccccc2)cc(OC)c1O | -0.1 | -11.0 | -2.7 | -2.4 | -3.1 | -2.9
COc1ccccc1C(NC(C)=O)c1c(O)ccc2ccc(O)cc12 (configuration not stated) | 16.0 | -0.3 | -6.8 | -1.5 | 10.3 | -6.1
CNc1cc(C)nc(-n2nc(C)cc2C)n1 | 17.8 | -0.2 | 4.0 | -11.7 | -57.4 | -6.2
CC(C)OC(=O)c1ccc2nc3ccccc3nc2c1 | -184.4 | 31.0 | 7.0 | 16.2 | -10.1 | -10.4
COc1ccccc1OCCCCOc1ccccc1C(C)=O | 25.6 | 28.6 | 99.8* | 8.3 | -18.3 | ?
CCCCN(CC)CCNC(=O)c1cn(-c2ccc(Cl)cc2)c(=O)c2ccccc12 | 23.3 | 23.8 | 10.0 | -8.7 | 67.6* | 4.0
CN(C)CCCNc1nc(-c2ccccc2)c2c(c1C#N)CC(C)(C)OC2 | 19.3 | -2.8 | -1.3 | -10.0 | 46.2 | -4.9
Cc1ccc(OCCN2CCN(c3nc(NCc4ccco4)c4ccccc4n3)CC2)cc1 | 22.5 | 30.8 | 4.0 | 111.5* | 69.9* | 13.2
Cc1oc2c(c(=O)c1C)C(=O)CC(c1ccccc1)C2 (configuration not stated) | 15.9 | 10.3 | nt | -13.9 | -6.7 | -1.5
CC1C(=O)CC(c2ccccc2)N(C)C1c1ccccc1 (configuration not stated) | -18.1 | 17.0 | nt | -4.8 | 0.5 | -1.5
O=C(N/N=C/c1cc([N+](=O)[O-])ccc1O)c1c[nH]c2ccccc12 | 2.5 | -9.0 | 78.1* | ? | 4.3 | 1.8
CN(C)C(=O)c1ccc(NC(=O)c2cc(-c3ccco3)nc3ccccc23)cc1 | 1.5 | 17.6 | -5.5 | -3.3 | -7.5 | 0.2
CCCCn1c(CN2CCN(C(=O)OCC)CC2)nc2c1c(=O)n(C)c(=O)n2C | 8.1 | 6.3 | -0.3 | -5.4 | -2.0 | 101.5*
O=C(CCn1c(=O)[nH]c2ccccc2c1=O)Nc1ccccc1 | -0.5 | -8.4 | -0.7 | 8.7 | -8.0 | -3.7
CN1c2ccsc2/C(=N/Nc2ccc(F)cc2)CS1(=O)=O | -106.1 | 23.3 | -4.3 | -23.4 | 64.2* | -3.2
CN(/N=C/c1ccc(O)cc1O)c1nc(-c2ccccc2)cc(-c2ccccc2)n1 | 27.3 | 6.6 | 3.6 | 88.8* | ? | 18.2
CCC(=O)NC(C)c1cc(Cl)c2cccnc2c1O (configuration not stated) | 39.1 | 18.4 | -7.0 | -3.7 | nt | nt
CC(C)CN(C(=O)COC(=O)c1ccc([N+](=O)[O-])s1)c1c(N)n(Cc2ccccc2)c(=O)[nH]c1=O | 5.8 | 11.5 | -2.5 | -1.7 | 63.4* | 6.9
CCc1ccc(Nc2n[n+](-c3ccccc3)c(-c3ccc(OCc4ccccc4)cc3)s2)cc1 | 25.7 | 16.6 | 59.9 | 26.7 | 54.9* | 0.5
O=C(NC(NNc1ccc([N+](=O)[O-])cc1)(C(F)(F)F)C(F)(F)F)c1ccccc1Cl | -6.4 | 16.8 | 0.8 | 8.8 | -18.1 | -28.8
CN(C)S(=O)(=O)Oc1cccc(C(=O)Nc2ccc(Cl)cc2)c1 | -82.5 | -26.9 | 2.1 | 9.7 | 17.4 | 87.2*
